TPT1 inh: blocks Candida albicans tRNA 2'-phosphotransferase | recombinant caTPT1, FP RNA substrate dephosphorylation | inhibition, % at 5 µM | 300,000 tested, 0.81% active;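 active = inhibition above the mean of all tested compounds plus 3 SD, set per screening campaign, cut at about 24% in these data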;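 also: plate controls were DMSO alone for no effect and ferristatin control at 100 nM for full effect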
HNF4A DNA FP: change in binding of human HNF4 alpha to DNA; HNF4a-FITC DNA binding, fluorescence polarization, 1 h; activity change, % at 10 µM; 360,000 tested, 0.3% active; in the data active = activity change above about 30%, passing the limit was not always enough
Target sequence (P41235 whole entry, looked up): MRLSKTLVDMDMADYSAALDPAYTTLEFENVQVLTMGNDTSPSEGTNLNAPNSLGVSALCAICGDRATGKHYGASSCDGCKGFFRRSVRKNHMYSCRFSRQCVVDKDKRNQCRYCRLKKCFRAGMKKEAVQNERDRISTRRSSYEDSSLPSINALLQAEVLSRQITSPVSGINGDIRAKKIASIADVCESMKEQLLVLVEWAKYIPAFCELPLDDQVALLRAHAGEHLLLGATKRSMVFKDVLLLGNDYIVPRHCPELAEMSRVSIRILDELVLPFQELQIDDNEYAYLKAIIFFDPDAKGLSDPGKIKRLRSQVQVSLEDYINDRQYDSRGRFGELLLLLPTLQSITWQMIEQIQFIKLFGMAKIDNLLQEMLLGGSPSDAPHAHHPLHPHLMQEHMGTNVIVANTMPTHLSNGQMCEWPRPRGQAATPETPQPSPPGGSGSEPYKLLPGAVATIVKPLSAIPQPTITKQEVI
CSN inh: inhibitors of human CSN-mediated cullin deneddylation; Q92905; Purified CSN, SCF-Nedd8-OG deneddylation, fluorescence polarization; inhibition, % at 12.5 µM; 360,000 tested, 0.38% active; AID 651999;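 active = pattern-corrected inhibition above about 35%, with an unprinted fluorescence ratio check between 0.5 and 1.5, limit read from the data, passing the limit was not always enough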;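 also: 0% = enzyme with substrate and 100% = substrate without enzyme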
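Assay system: purified human Csn5 enzyme expressed in HEK293T cells; measure: % inhibition; also added: SCFSkp2-Nedd8OG substrate at 10 nM final; technique: fluorescence polarization; times: reaction 90 min, room temperature; medium: Tris buffer pH 7.5, NaCl, DTT, Tween-20, trehalose, ovalbumin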
Rtt109 Vps75: blocks Candida albicans Rtt109/Vps75 acetyltransferase activity; purified Rtt109/Vps75, ThioGlo CoA-SH fluorescence, 4 h; 330,000 tested, 0.16% active; inhibition, % at 34.9 µM; Q5AAJ8;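 active = inhibition of at least 50% in every replicate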
caTPT1 confirm: TPT1 (C. albicans) inhibition, confirmation; inhibition, % at 5 µM; 2,400 tested, 74% active; AID 2149; shares compounds with TPT1 inh; recombinant caTPT1, fluorescence polarization, RNase T1 coupled;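 active = inhibition above the primary screen limit, the mean inhibition of all tested compounds plus 3 SD, cut at about 25% in these data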
RNase T1 counter: RNase T1 inhibition in TPT1 counter-screen | shares compounds with TPT1 inh | RNase T1 cleavage, fluorescence polarization, 1536-well | AID 2153 | 2,400 tested, 83% active | inhibition, % at 5 µM;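 active = inhibition above the solvent-only control well mean plus 3 SD, limit set per screening run, cut at about 23% in these data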;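 also: plate controls were DMSO wells with enzyme for no effect and wells without RNase T1 for full effect; inhibitors block cleavage so intact labeled substrate keeps polarization high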
Target sequence (P00651 whole entry, looked up): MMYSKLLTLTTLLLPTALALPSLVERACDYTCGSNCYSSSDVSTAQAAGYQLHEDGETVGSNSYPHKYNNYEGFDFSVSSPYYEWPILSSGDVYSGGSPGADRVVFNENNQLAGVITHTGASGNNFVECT
CSN deneddyl val: Csn5 (human) deneddylation inhibition, single-concentration validation; shares compounds with CSN inh; Csn5 deneddylation of SCF-Nedd8OG, fluorescence polarization, 90 min; inhibition, % at 16.6 µM; 540 tested, 62% active; in the data active = inhibition above about 50%;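 also: 0% = DMSO with enzyme and 100% = no enzyme wells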
MMP-2 counter: blocks human MMP-2 in a CSN deneddylation counter-screen | shares compounds with CSN inh | recombinant MMP-2, FRET substrate fluorescence, 60 min | AID 720655 | 540 tested, 33% active | inhibition, % at 16.6 µM;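 active = corrected plate-normalized z-score of 5 or more, or -5 or less, or inhibition of 15% or more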;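 also: plate controls were DMSO wells with enzyme for no effect and buffer wells lacking MMP-2 for full effect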
Thrombin counter: counter-screen for CSN deneddylation inhibitors: bovine thrombin inhibition; shares compounds with CSN inh; bovine thrombin cleavage of Ub4-pepOG, fluorescence polarization; inhibition, % at 16.6 µM; 540 tested, 49% active; AID 720656;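 active = inhibition at or above a set limit, with a fluorescence interference ratio between 0.5 and a set maximum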
Numbers without * were called inactive. Shown are actives, neighbours in structure and some others; about 1.2% of the full set was active somewhere.

How did O=C1CC(C(F)(F)C(F)(F)C(F)(F)C(F)F)=Nc2ccccc2N1 do in these assays?
TPT1 inh: 75*; HNF4A DNA FP: 6; CSN inh: -2; Rtt109 Vps75: 7; caTPT1 confirm: 9; RNase T1 counter: 14

How did Nc1ccc(/C=C/C(=O)c2cccs2)cc1 do in these assays?
TPT1 inh: 78*; HNF4A DNA FP: 19; CSN inh: 40*; Rtt109 Vps75: -3; caTPT1 confirm: 96*; RNase T1 counter: 99*; CSN deneddyl val: 72*; MMP-2 counter: -16; Thrombin counter: 32*

Results for COc1ccc2nc(N3C(=O)/C(=C/c4ccccc4)NC3=S)sc2c1 ?
TPT1 inh: 111*; HNF4A DNA FP: 108; CSN inh: 95*; Rtt109 Vps75: -6; caTPT1 confirm: 115*; RNase T1 counter: 119*; CSN deneddyl val: 92*; MMP-2 counter: -12; Thrombin counter: 74*

Results for O=C(CNC(=O)c1ccc(Cl)cc1Cl)OCCCn1c(=O)[nH]c2ccccc21 ?
TPT1 inh: -2; HNF4A DNA FP: 1; CSN inh: 2; Rtt109 Vps75: 5

Results for CC1CCN(C(=O)C(C)OC(=O)CSc2ccc([N+](=O)[O-])cc2)CC1 (centres undefined) ?
HNF4A DNA FP: 5; CSN inh: 4; Rtt109 Vps75: -2

How did COc1ccc(Cl)cc1NC(=O)CN(C)C(=O)Cc1n[nH]c(=O)c2ccccc12 do in these assays?
TPT1 inh: -4; HNF4A DNA FP: 2; CSN inh: 6; Rtt109 Vps75: 12

How did CCN1C(=O)/C(=C\C=C2/C=CC=CN2CC)SC1=S do in these assays?
TPT1 inh: 27*; HNF4A DNA FP: 136*; CSN inh: 53*; Rtt109 Vps75: 24; caTPT1 confirm: 36*; RNase T1 counter: 55*; CSN deneddyl val: 61*; MMP-2 counter: 23*; Thrombin counter: 63*

What do the screens show for `CC1CCN(C(=O)Cn2nnc(-c3ccc(C(C)C)cc3)n2)CC1`?
HNF4A DNA FP: 0; CSN inh: 1; Rtt109 Vps75: 0

What do the screens show for `CN(Cc1ccc(C(F)(F)F)cc1)C(=O)C1CC(=O)N(Cc2ccco2)C1` (centres undefined)?
HNF4A DNA FP: -2; CSN inh: 1; Rtt109 Vps75: 8

Results for CCCN1C=CC(=CC=C(C#N)C#N)C=C1 ?
TPT1 inh: 144*; HNF4A DNA FP: 121; CSN inh: 83*; Rtt109 Vps75: -2; caTPT1 confirm: 165*; RNase T1 counter: 161*; CSN deneddyl val: 23; MMP-2 counter: 5; Thrombin counter: 83*

What do the screens show for `Cc1ccc2nc3c(cc(S(=O)(=O)c4ccccc4)c(=N)n3Cc3ccco3)c(=O)n2c1`?
TPT1 inh: 0; HNF4A DNA FP: -11; CSN inh: 4; Rtt109 Vps75: -24

What do the screens show for `NC1=NC(=O)/C(=C/c2ccc(-c3ccc(S(N)(=O)=O)cc3)o2)S1`?
TPT1 inh: -10; HNF4A DNA FP: -7; CSN inh: 34; Rtt109 Vps75: 0

Results for CN(C)c1ccc(C=c2c3cc([N+](=O)[O-])ccc3n3c2cc(-c2ccccc2)[n+]3C)cc1 ?
HNF4A DNA FP: 4; CSN inh: 5; Rtt109 Vps75: 6

How did Cc1cc(C)cc(C(=O)NC(CC(N)=O)c2ccc(NC3CCCCCCCCCCC3)c([N+](=O)[O-])c2)c1 (centres undefined) do in these assays?
TPT1 inh: 48*; HNF4A DNA FP: -5; CSN inh: -2; Rtt109 Vps75: -1; caTPT1 confirm: 7; RNase T1 counter: 6

Results for CCCN1CCc2c(sc(NC(=S)NC(=O)c3ccccc3)c2C#N)C1 ?
TPT1 inh: 88*; HNF4A DNA FP: 93; CSN inh: -98; Rtt109 Vps75: inconclusive; caTPT1 confirm: 62*; RNase T1 counter: 71*

What do the screens show for `Cc1ccc(OCCC(=O)NNC(=O)c2ccccc2F)cc1`?
HNF4A DNA FP: -2; CSN inh: 5; Rtt109 Vps75: -1

What do the screens show for `Cc1nnsc1C(=O)N/N=C/c1ccc2ccccc2c1O`?
TPT1 inh: 110*; HNF4A DNA FP: 67*; CSN inh: 68*; Rtt109 Vps75: -5; CSN deneddyl val: 36; MMP-2 counter: -34*; Thrombin counter: 77*

How did Nc1c(Cl)cc(C(=O)NC2CC2)cc1Cl do in these assays?
HNF4A DNA FP: -5; CSN inh: 3; Rtt109 Vps75: 5

How did O=C(O)C(c1ccccc1)N1C(=O)/C(=C\c2ccc(-c3ccccc3Cl)o2)SC1=S (centres undefined) do in these assays?
TPT1 inh: 124*; HNF4A DNA FP: 62; CSN inh: 92*; Rtt109 Vps75: -1; caTPT1 confirm: 128*; RNase T1 counter: 130*; CSN deneddyl val: -58; MMP-2 counter: 5; Thrombin counter: 94*

What do the screens show for `O=C1/C(=C\c2ccco2)CCC/C1=C\c1ccco1`?
TPT1 inh: 55*; HNF4A DNA FP: 62; CSN inh: 39*; Rtt109 Vps75: 2; caTPT1 confirm: 65*; RNase T1 counter: 72*; CSN deneddyl val: 66*; MMP-2 counter: 6; Thrombin counter: 53*

Results for COc1cc(/C=C2\SC(c3ccc(C)cc3)=NC2=O)cc(OC)c1OC ?
TPT1 inh: 30*; HNF4A DNA FP: 51*; CSN inh: 49*; Rtt109 Vps75: 2; caTPT1 confirm: 40*; RNase T1 counter: 50*

Results for COc1cc(NC(=O)CN2c3ccccc3CC2C)cc(OC)c1OC (centres undefined) ?
TPT1 inh: -3; HNF4A DNA FP: -1; CSN inh: 7; Rtt109 Vps75: 2

Results for CC(=O)C1=C(O)CC(C)(C)CC1=NCc1nc2ccccc2[nH]1 ?
TPT1 inh: -1; HNF4A DNA FP: 4; CSN inh: 4; Rtt109 Vps75: -4

Screens from PubChem.
